Screens: PubChem, Johns Hopkins Ion Channel Center
RGS4 pot – RGS4 potentiation or activation; HEK293 M3R/inducible RGS4, carbachol calcium flux Fluo4; active compounds read low; B-score at 10 µM; hit rate 0.92% among 310,000;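 active = B-score of the integrated calcium signal more than 4 SD below the library mean, with starting fluorescence not abnormally high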;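 also: negative B-score means reduced calcium response which marks RGS4 activation or potentiation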
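Assay system: HEK293 FlpIn-TREx cells, stable M3R, doxycycline-inducible RGS4 / Probe or stimulus: carbachol, ECmax concentration / Times: overnight RGS4 induction, 30 min dye load 37 °C, 20 min compound RT / Signal: kinetic calcium fluorescence imaging with Fluo4-AM dye, 2 µM / Measure: Agonist-evoked peak-minus-minimum fluorescence over baseline, integrated ratio, B score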
RGS4 block – inhibitors of human RGS4; P49798; HEK293 M3R/RGS4 inducible, Fluo-4 calcium flux; active compounds read high; triggered by carbachol at its EC20; B-score at 10 µM; hit rate 0.45% among 310,000;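 active = B-score, a plate-corrected calcium signal, over three deviations above library mean, with baseline fluorescence within five deviations of library mean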;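 also: RGS4 expression induced by doxycycline in cells with stable M3 receptor; B-score is computed from the integrated fluorescence ratio over baseline after carbachol; higher B-score means a larger calcium signal and so more RGS4 inhibition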
MrgX1 agonist – human MrgX1 receptor agonism, primary screen | Q96LB2 | B-score at 10 µM | hit rate 0.44% among 310,000 | MrgX1-HEK293 cells, Fluo-4 calcium fluorescence, agonist mode; active compounds read high;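 active = calcium response B-score plate-corrected fluorescence ratio at least 3 library SD, with starting fluorescence B-score inside 5 SD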
Target sequence (Q96LB2 whole entry, looked up): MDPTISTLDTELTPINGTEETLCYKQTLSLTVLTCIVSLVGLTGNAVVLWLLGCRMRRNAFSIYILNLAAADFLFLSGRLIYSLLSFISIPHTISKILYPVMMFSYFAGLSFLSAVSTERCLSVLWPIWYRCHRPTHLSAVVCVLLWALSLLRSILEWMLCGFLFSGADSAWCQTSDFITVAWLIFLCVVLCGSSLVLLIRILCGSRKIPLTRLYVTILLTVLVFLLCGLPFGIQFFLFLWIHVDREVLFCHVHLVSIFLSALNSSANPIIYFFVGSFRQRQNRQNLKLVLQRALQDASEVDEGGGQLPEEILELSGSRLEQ
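times = overnight plating, then 30 min 37 °C plus 30 min room-temperature dye loading | assay system = stable human MrgX1 HEK293 cell line | input = fifteen thousand cells per well | signal = kinetic calcium dye fluorescence, Fluo-4 NW | dosing = compound delivered in addition one of three | read-out = B-scored fluorescence response ratio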
MrgX1 antag – human MrgX1 receptor antagonism, primary screen | AID 588676 | B-score at 10 µM | Q96LB2 | hit rate 1.3% among 310,000 | MRGX1-HEK293 calcium flux, Fluo-4, BAM8-22 antagonism; active compounds read low;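 active = calcium-response B-score plate-corrected more than 3 library SD below zero, starting fluorescence within 5 deviations, no agonist response on first addition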;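 also: peak minus trough fluorescence over baseline after final BAM8-22 challenge near maximal dose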
MrgX1 PAM – human MrgX1 positive allosteric modulation, primary screen | MrgX1-HEK293, Fluo-4 calcium flux, FDSS; active compounds read high | B-score at 10 µM | AID 588675 | Q96LB2 | hit rate 0.63% among 310,000;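 active = plate-corrected calcium response at least 3 library SD above typical, normal starting fluorescence, not activating the receptor alone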;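 also: compound read alongside a low EC10 to EC30 dose of BAM8-22 agonist; peak minus trough fluorescence over baseline measured at the second addition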
Numbers without * were called inactive. Hits are enriched below; roughly 3.5% of the tested compounds scored in any of these assays.

Results for Cc1oc2cc3oc(=O)c(CCC(=O)NCc4ccccn4)c(C)c3cc2c1C ?
RGS4 pot: inactive; RGS4 block: inactive; MrgX1 agonist: inactive; MrgX1 antag: inactive; MrgX1 PAM: inactive

How did C=CCNC(=O)C1CC1(c1ccc(C)cc1)c1ccc(C)cc1 (stereo not drawn) do in these assays?
RGS4 pot: inactive; RGS4 block: inactive; MrgX1 agonist: inactive; MrgX1 antag: inactive; MrgX1 PAM: inactive

How did COc1ccc(C2(C(=O)NCc3ccco3)CCCC2)cc1OC do in these assays?
RGS4 pot: inactive; RGS4 block: inactive; MrgX1 agonist: inactive; MrgX1 antag: inactive; MrgX1 PAM: inactive

Results for CCOC(=O)c1c(C)[nH]c(C2=NNC(=Nc3cccc(Cl)c3)SC2)c1C ?
RGS4 pot: inactive; RGS4 block: inactive; MrgX1 agonist: inactive; MrgX1 antag: inactive; MrgX1 PAM: 22*

Results for OCc1ccccc1SSc1ccccc1CO ?
RGS4 pot: inactive; RGS4 block: inactive; MrgX1 agonist: 41*; MrgX1 antag: inactive; MrgX1 PAM: inactive

What do the screens show for `CC(C)c1ccc2c(c1)C(N1CCNCC1)Cc1ccc(F)cc1S2` (stereo not drawn)?
RGS4 pot: -8.7*; RGS4 block: inactive; MrgX1 agonist: inactive; MrgX1 antag: inactive; MrgX1 PAM: inactive

Results for COc1ccc(CCNC(=O)c2cccc(C(=O)NCCc3ccc(OC)cc3)n2)cc1 ?
RGS4 pot: inactive; RGS4 block: inactive; MrgX1 agonist: inactive; MrgX1 antag: -4.8*; MrgX1 PAM: inactive

What do the screens show for `CN1CCN(c2ccccc2NC(=O)c2ccc(-c3cccc(Cl)c3)o2)CC1`?
RGS4 pot: -8.5*; RGS4 block: inactive; MrgX1 agonist: inactive; MrgX1 antag: inactive; MrgX1 PAM: inactive

What do the screens show for `CCC1Oc2ccccc2N(CC(=O)NCCCN2CCN(Cc3ccccc3)CC2)C1=O` (stereo not drawn)?
RGS4 pot: inactive; RGS4 block: inactive; MrgX1 agonist: inactive; MrgX1 antag: -5.3*; MrgX1 PAM: inactive

What do the screens show for `COc1ccc(NC(=S)Nc2cccc(S(=O)(=O)N3CCCCC3)c2)cc1`?
RGS4 pot: inactive; RGS4 block: inactive; MrgX1 agonist: inactive; MrgX1 antag: inactive; MrgX1 PAM: inactive

What do the screens show for `Nc1nc2ccccc2n1CCOc1ccc(Br)cc1`?
RGS4 pot: inactive; RGS4 block: inactive; MrgX1 agonist: inactive; MrgX1 antag: inactive; MrgX1 PAM: inactive

Results for O=C1NC(=Nc2ccccc2Cl)S/C1=C\c1cc([N+](=O)[O-])ccc1O ?
RGS4 pot: inactive; RGS4 block: inactive; MrgX1 agonist: inactive; MrgX1 antag: inactive; MrgX1 PAM: inactive

How did CC(NS(=O)(=O)c1ccc(CCC(=O)NCc2cccnc2)cc1)c1ccccc1 (stereo not drawn) do in these assays?
RGS4 pot: inactive; RGS4 block: inactive; MrgX1 agonist: inactive; MrgX1 antag: inactive; MrgX1 PAM: inactive

How did Cc1c(Cl)ccc2c(C(N)=O)cc(-c3ccccn3)nc12 do in these assays?
RGS4 pot: inactive; RGS4 block: inactive; MrgX1 agonist: inactive; MrgX1 antag: inactive; MrgX1 PAM: inactive

What do the screens show for `Cc1oc2c(c(=O)c1C)C(=O)CC(c1ccccc1)C2` (stereo not drawn)?
RGS4 pot: inactive; RGS4 block: inactive; MrgX1 agonist: inactive; MrgX1 antag: inactive; MrgX1 PAM: inactive

How did CCCN1C2=C(C(=O)CC(C)(C)C2)C(c2ccc(F)cc2)C2=C1c1ccccc1C2=O (stereo not drawn) do in these assays?
RGS4 pot: inactive; RGS4 block: inactive; MrgX1 agonist: inactive; MrgX1 antag: -8.7*; MrgX1 PAM: inactive

What do the screens show for `Cc1cc(/C=C2/C(=O)N(C)C(=S)N2C)ccc1N1CCCC1`?
RGS4 pot: inactive; RGS4 block: inactive; MrgX1 agonist: inactive; MrgX1 antag: inactive; MrgX1 PAM: 7.6*

What do the screens show for `COc1ccc(OC)c(C(=O)N2CCC(C(=O)c3ccc(F)cc3)CC2)c1`?
RGS4 pot: inactive; RGS4 block: inactive; MrgX1 agonist: inactive; MrgX1 antag: inactive; MrgX1 PAM: inactive
